pIC50: −log10 of the molar value. Numbered stars: 1 amine (or outer) side, 2 acyl side, 3 side chain; on linkers, the order of the positions; unused ones are H or OH. Square brackets hold non-standard residues; d marks the D form. Side chains are listed from the residue outwards. Peptide text beside a SMILES is read from it. * marks the point of attachment. X1 = N=C(N)NCCC[C@H](N)CN*; ΔPro = O=C(O)[C@@H]1C=CCN1; Dab = NCC[C@H](N)C(=O)O; CO = O=C([*:1])[*:2]

Results on six molecules are retold here after ChEMBL document CHEMBL4346745, “Urea moiety as amide bond mimetic in peptide-like inhibitors of VEGF-A165/NRP-1 complex” (Bioorg Med Chem Lett, 2019).

Data set [1] in a line: Retention time in human plasma treated with 1 uM (S)-5-guanidino-2-((S)-1-((6S,15S,18R)-1,6,15-triamino-18-(2-aminoethyl)-1-imino-9,16-dioxo-2,8,10,17-tetraazanonadecane)-2,3-dihydro-1H-pyrrole-2-carboxamido)pentanoic acid at 1 uM after 96 hrs by LC-MS analysis. In kind it is ADME, cell-free. Put shortly: (§1)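 Compounds incubated in human plasma at 37 °C; aliquots withdrawn at selected time intervals up to 96 h and analysed by RP-HPLC and LC-MS to follow parent loss and the fragments formed.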

A further data set addresses Neuropilin-1 (Homo sapiens, UniProt O14786). Kind of data set: Inhibition of biotinylated human VEGF-A165 binding to recombinant human NRP1 receptor after 2 hrs by chemiluminescence analysis relative to control. Put shortly:
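ELISA-like competition format with chemiluminescent read-out of VEGF-A165 bound to NRP-1 in the presence of test peptidomimetic.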

A short description of data set [2]: Retention time in human plasma treated with 1 uM (S)-2-((S)-1-((S)-1-((S)-2-amino-6-(3-((S)-2-amino-5-guanidinopentyl)ureido)hexanoyl)pyrrolidine-2-carbonyl)pyrrolidine-2-carboxamido)-5-guanidinopentanoic acid at 1 uM after 96 hrs by LC-MS analysis. It counts as ADME, cell-free. Put shortly:
as §1

Data set [3] in a line: Metabolic stability in human plasma assessed as compound remaining at 1 uM after 96 hrs by RP-HPLC and LC-MS analysis relative to control. It counts as ADME, cell-free. The following applies: read-out: Stability. In a few lines:
as §1

Data set [4] can be described thus: Drug metabolism in human plasma assessed as (S)-2-amino-6-(3-((S)-2-amino-5-guanidinopentyl)ureido)hexanoic acid metabolite formation at 1 uM after 96 hrs by LC-MS analysis. In kind it is ADME, cell-free. In a few lines:
as §1

The nature of data set [5]: Stability in human plasma assessed as enzymatic cleavage of Lys(epsilon)-Arg(U) bond at 1 uM after 96 hrs by LC-MS analysis. It counts as ADME, cell-free. In a few lines:
as §1

Chain of Neuropilin-1 (O14786 whole entry): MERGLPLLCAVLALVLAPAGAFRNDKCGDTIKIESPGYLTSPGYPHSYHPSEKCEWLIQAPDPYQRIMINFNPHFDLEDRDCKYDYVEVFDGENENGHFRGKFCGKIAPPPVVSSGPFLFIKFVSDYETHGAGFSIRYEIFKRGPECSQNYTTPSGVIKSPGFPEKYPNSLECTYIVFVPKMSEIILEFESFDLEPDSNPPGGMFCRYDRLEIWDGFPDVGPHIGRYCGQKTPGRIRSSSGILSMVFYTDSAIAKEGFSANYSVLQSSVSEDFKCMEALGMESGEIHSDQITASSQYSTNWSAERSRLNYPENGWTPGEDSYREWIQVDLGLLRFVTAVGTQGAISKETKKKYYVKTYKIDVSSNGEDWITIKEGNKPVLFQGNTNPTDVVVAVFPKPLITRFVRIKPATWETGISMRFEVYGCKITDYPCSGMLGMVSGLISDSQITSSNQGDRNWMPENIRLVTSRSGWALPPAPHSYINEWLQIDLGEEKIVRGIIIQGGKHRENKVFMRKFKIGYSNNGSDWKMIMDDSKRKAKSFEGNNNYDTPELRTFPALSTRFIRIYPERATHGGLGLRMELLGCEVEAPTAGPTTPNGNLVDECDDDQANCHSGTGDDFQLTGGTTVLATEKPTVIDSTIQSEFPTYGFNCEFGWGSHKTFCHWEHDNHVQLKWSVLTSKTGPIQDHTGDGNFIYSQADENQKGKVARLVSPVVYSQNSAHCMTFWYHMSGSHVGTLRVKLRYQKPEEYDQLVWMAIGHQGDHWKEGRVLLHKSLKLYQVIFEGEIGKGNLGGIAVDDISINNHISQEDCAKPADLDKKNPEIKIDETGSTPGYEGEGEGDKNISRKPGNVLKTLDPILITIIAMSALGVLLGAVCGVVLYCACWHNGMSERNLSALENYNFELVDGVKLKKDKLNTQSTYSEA

Turning to `N=C(N)NCCC[C@H](N)CNC(=O)NCCCC[C@H](N)C(=O)N[C@@H](CCN)C(=O)N1CC=C[C@H]1C(=O)O`, the Retention_time in data set [1] is reported as 9.02 min.

As to `N=C(N)NCCC[C@H](N)CNC(=O)NCCCC[C@H](N)C(=O)N[C@H](CCN)C(=O)N1CC[C@H]1C(=O)N[C@@H](CCCNC(=N)N)C(=O)O`, at Neuropilin-1, the negative-log IC50 (pIC50) is 4.59.

For `N=C(N)NCCC[C@H](N)CNC(=O)NCCCC[C@H](N)C(=O)O`, the figures for the Retention_time in data set [2] and in data set [1] were 3 min and 2.92 min, respectively.

For `N=C(N)NCCC[C@H](N)CNC(=O)NCCCC[C@H](N)C(=O)N[C@H](CCN)C(=O)N1C2CCCCC2C[C@H]1C(=O)N[C@@H](CCCNC(=N)N)C(=O)O` (stereo not given in full), the pIC50 at Neuropilin-1 is 5.27.

With `N=C(N)NCCC[C@H](N)CNC(=O)NCCCC[C@H](N)C(=O)N1CCC[C@H]1C(=O)N1CCC[C@H]1C(=O)N[C@@H](CCCNC(=N)N)C(=O)O` (H-K([CO-X1])PPR-OH), the pIC50 on Neuropilin-1 is 5.11. The remaining at 96 h, 1 µM in data set [3] was 40 to 45%. In data set [4], the Drug metabolism entry is listed as “Metabolite_Detected”. In data set [5], the Stability result was “Stable”.

`N=C(N)NCCC[C@H](NC(=O)[C@@H]1C=CCN1C(=O)[C@@H](N)CCN)C(=O)O` (H-[Dab]-[ΔPro]-Arg-OH) showed a Retention_time in data set [1] of 0.98 min.

Usually pIC50 stands for the negative decadic logarithm of the IC50, by convention in mol/L.
